Measurements: ChEMBL document CHEMBL4680165, “β-Lactams with antiproliferative and antiapoptotic activity in breast and chemoresistant colon cancer cells” (Eur J Med Chem, 2020)
pIC50: −log10 of the molar value.

Experiments:
[1] = system: MCF7; experiment: Antiproliferative activity against human MCF7 cells assessed as reduction in cell viability after 72 hrs by alamar blue assay; format: functional, cell-based; settings: MCF7, 72 h
Outline: (§1)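 Cells seeded at 5 x 10^3/well (MCF-7) or 1 x 10^4/well (HT-29, HEK-293T) and treated after 24 h with serial dilutions (0.001-100 µM) in 1% v/v ethanol vehicle. Alamar Blue 10% v/v added at 72 h, then 3-5 h at 37 °C in the dark; fluorescence ex 530/em 590 nm. Viability relative to vehicle; IC50 from dose-response curves; mean of three experiments in triplicate.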

[2] = system: HT-29; experiment: Antiproliferative activity against human HT-29 cells assessed as reduction in cell viability after 72 hrs by alamar blue assay; format: functional, cell-based; settings: HT-29, 72 h; outline: as §1
[3] = Selectivity index, ratio of IC50 for human MCF7 cells to IC50 for human HT-29 cells assessed as reduction in cell viability after 72 hrs by alamar blue assay; format: functional
[4] = system: CCRF-CEM; experiment: Antiproliferative activity against human CCRF-CEM cells assessed as cell growth inhibition; format: functional
Outline: (§2)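 NCI 60 cell line screen. Five concentrations (100, 10, 1, 0.1 and 0.01 µM) with 48 h drug exposure. GI50 is the molar concentration giving 50% growth inhibition; TGI and LC50 were also derived.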

[5] = system: HL-60; experiment: Antiproliferative activity against human HL60 cells assessed as cell growth inhibition; format: functional; outline: as §2
[6] = system: K562; experiment: Antiproliferative activity against human K-562 cells assessed as cell growth inhibition; format: functional; outline: as §2
[7] = system: MOLT-4; experiment: Antiproliferative activity against human MOLT-4 cells assessed as cell growth inhibition; format: functional; outline: as §2
[8] = system: RPMI-8226; experiment: Antiproliferative activity against human RPMI-8226 cells assessed as cell growth inhibition; format: functional; outline: as §2
[9] = system: SR; experiment: Antiproliferative activity against human SR cells assessed as cell growth inhibition; format: functional
Outline: (§3)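 NCI60 cell line screen: cells exposed for 48 h to five concentrations (100, 10, 1, 0.1 and 0.01 µM). GI50 is the molar concentration giving 50% growth inhibition; TGI and LC50 were also determined.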

[10] = system: A549; experiment: Antiproliferative activity against human A549 cells assessed as cell growth inhibition; format: functional; outline: as §2
[11] = system: EKVX; experiment: Antiproliferative activity against human EKVX cells assessed as cell growth inhibition; format: functional; outline: as §2
[12] = system: HOP-62; experiment: Antiproliferative activity against human HOP-62 cells assessed as cell growth inhibition; format: functional; outline: as §2
[13] = system: HOP-92; experiment: Antiproliferative activity against human HOP-92 cells assessed as cell growth inhibition; format: functional; outline: as §2
[14] = system: NCI-H226; experiment: Antiproliferative activity against human NCI-H226 cells assessed as cell growth inhibition; format: functional; outline: as §2
[15] = system: NCI-H23; experiment: Antiproliferative activity against human NCI-H23 cells assessed as cell growth inhibition; format: functional; outline: as §2
[16] = Antiproliferative activity against human NCI-H332M cells assessed as cell growth inhibition; format: functional; outline: as §2
[17] = system: NCI-H460; experiment: Antiproliferative activity against human NCI-H460 cells assessed as cell growth inhibition; format: functional; outline: as §2
[18] = system: NCI-H522; experiment: Antiproliferative activity against human […] cells assessed as cell growth inhibition; format: functional; outline: as §2
[19] = system: COLO 205; experiment: Antiproliferative activity against human COLO 205 cells assessed as cell growth inhibition; format: functional; outline: as §2
[20] = system: HCC 2998; experiment: Antiproliferative activity against human HCC-2998 cells assessed as cell growth inhibition; format: functional; outline: as §2
[21] = system: HCT-116; experiment: Antiproliferative activity against human HCT-116 cells assessed as cell growth inhibition; format: functional; outline: as §2
[22] = system: HCT-15; experiment: Antiproliferative activity against human HCT-15 cells assessed as cell growth inhibition; format: functional; outline: as §2
[23] = system: HT-29; experiment: Antiproliferative activity against human HT-29 cells assessed as cell growth inhibition; format: functional; outline: as §2
[24] = system: KM12; experiment: Antiproliferative activity against human KM12 cells assessed as cell growth inhibition; format: functional; outline: as §2
[25] = system: SW-620; experiment: Antiproliferative activity against human SW-620 cells assessed as cell growth inhibition; format: functional; outline: as §3
[26] = system: SF-268; experiment: Antiproliferative activity against human SF-268 cells assessed as cell growth inhibition; format: functional; outline: as §2
[27] = system: SF-295; experiment: Antiproliferative activity against human SF295 cells assessed as cell growth inhibition; format: functional; outline: as §2
[28] = system: SF-539; experiment: Antiproliferative activity against human SF539 cells assessed as cell growth inhibition; format: functional; outline: as §3
[29] = system: SNB-19; experiment: Antiproliferative activity against human SNB-19 cells assessed as cell growth inhibition; format: functional; outline: as §3
[30] = system: SNB-75; experiment: Antiproliferative activity against human SNB-75 cells assessed as cell growth inhibition; format: functional; outline: as §3
[31] = system: U-251; experiment: Antiproliferative activity against human U251 cells assessed as cell growth inhibition; format: functional; outline: as §3
[32] = system: PC-3; experiment: Antiproliferative activity against human PC-3 cells assessed as cell growth inhibition; format: functional; outline: as §2
[33] = system: DU-145; experiment: Antiproliferative activity against human DU-145 cells assessed as cell growth inhibition; format: functional; outline: as §2
[34] = system: LOX IMVI; experiment: Antiproliferative activity against human LOX IMVI cells assessed as cell growth inhibition; format: functional; outline: as §2
[35] = system: Malme-3M; experiment: Antiproliferative activity against human Malme-3M cells assessed as cell growth inhibition; format: functional; outline: as §2
[36] = system: M14; experiment: Antiproliferative activity against human M14 cells assessed as cell growth inhibition; format: functional; outline: as §2
[37] = system: MDA-MB-435; experiment: Antiproliferative activity against human MDA-MB-435 cells assessed as cell growth inhibition; format: functional; outline: as §2
[38] = system: SK-MEL-2; experiment: Antiproliferative activity against human SK-MEL-2 cells assessed as cell growth inhibition; format: functional; outline: as §3
[39] = system: SK-MEL-28; experiment: Antiproliferative activity against human SK-MEL-28 cells assessed as cell growth inhibition; format: functional; outline: as §3
[40] = system: SK-MEL-5; experiment: Antiproliferative activity against human SK-MEL-5 cells assessed as cell growth inhibition; format: functional; outline: as §3
[41] = system: UACC-62; experiment: Antiproliferative activity against human UACC-62 cells assessed as cell growth inhibition; format: functional; outline: as §3
[42] = system: IGROV-1; experiment: Antiproliferative activity against human IGROV-1 cells assessed as cell growth inhibition; format: functional; outline: as §2
[43] = system: OVCAR-3; experiment: Antiproliferative activity against human OVCAR-3 cells assessed as cell growth inhibition; format: functional; outline: as §2
[44] = system: OVCAR-4; experiment: Antiproliferative activity against human OVCAR-4 cells assessed as cell growth inhibition; format: functional; outline: as §2
[45] = system: OVCAR-5; experiment: Antiproliferative activity against human OVCAR-5 cells assessed as cell growth inhibition; format: functional; outline: as §2
[46] = system: OVCAR-8; experiment: Antiproliferative activity against human OVCAR-8 cells assessed as cell growth inhibition; format: functional; outline: as §2
[47] = system: NCI/ADR-RES; experiment: Antiproliferative activity against human NCI/ADR-RES cells assessed as cell growth inhibition; format: functional; outline: as §2
[48] = system: SK-OV-3; experiment: Antiproliferative activity against human SK-OV-3 cells assessed as cell growth inhibition; format: functional; outline: as §3
[49] = system: 786-0; experiment: Antiproliferative activity against human 786-0 cells assessed as cell growth inhibition; format: functional; outline: as §2
[50] = system: A498; experiment: Antiproliferative activity against human A498 cells assessed as cell growth inhibition; format: functional; outline: as §2
[51] = system: ACHN; experiment: Antiproliferative activity against human ACHN cells assessed as cell growth inhibition; format: functional; outline: as §2
[52] = system: CAKI-1; experiment: Antiproliferative activity against human […] cells assessed as cell growth inhibition; format: functional; outline: as §2
[53] = system: SN12C; experiment: Antiproliferative activity against human SN12C cells assessed as cell growth inhibition; format: functional; outline: as §3
[54] = system: TK-10; experiment: Antiproliferative activity against human TK-10 cells assessed as cell growth inhibition; format: functional; outline: as §3
[55] = system: UO-31; experiment: Antiproliferative activity against human UO-31 cells assessed as cell growth inhibition; format: functional; outline: as §3
[56] = system: MCF7; experiment: Antiproliferative activity against human MCF7 cells assessed as cell growth inhibition; format: functional; outline: as §2
[57] = system: MDA-MB-231; experiment: Antiproliferative activity against human MDA-MB-231 cells assessed as cell growth inhibition; format: functional; outline: as §2
[58] = system: Hs-578T; experiment: Antiproliferative activity against human Hs-578T cells assessed as cell growth inhibition; format: functional; outline: as §2
[59] = system: BT-549; experiment: Antiproliferative activity against human BT-549 cells assessed as cell growth inhibition; format: functional; outline: as §2
[60] = system: T47D; experiment: Antiproliferative activity against human T47D cells assessed as cell growth inhibition; format: functional; outline: as §3
[61] = system: MDA-MB-468; experiment: Antiproliferative activity against human MDA-MB-468 cells assessed as cell growth inhibition; format: functional; outline: as §2
[62] = system: UDP-glucuronosyltransferases (UGTs); experiment: Metabolic stability in human liver microsomes assessed as UGT-mediated N-glucuronidation by measuring half life at 3 uM measured up to 45 mins by LC-MS/MS analysis; format: ADME; settings: microsomes, 0.75 h, 3 µM
Outline: (§4)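 Pooled human liver microsomes (0.5 mg/mL protein final) with alamethicin (25 µg/mg) in 0.1 M phosphate pH 7.4, compound 3 µM final (0.25% DMSO), preincubated 37 °C. Reaction started with UDPGA (1 mM final). Sampled at 0, 5, 15, 30, 45 min into methanol, analysed by LC-MS/MS. Minus-UDPGA control run 45 min. Single incubations; t½ and CLint taken from the elimination rate constant.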

[63] = system: UDP-glucuronosyltransferases (UGTs); experiment: Metabolic stability in human liver microsomes assessed as UGT-mediated N-glucuronidation by measuring intrinsic clearance at 3 uM measured up to 45 mins by LC-MS/MS analysis; format: ADME; settings: microsomes, 0.75 h, 3 µM; outline: as §4

COc1ccc([C@H]2[C@H](c3ccccc3)C(=O)N2c2cc(OC)c(OC)c(OC)c2)cc1F
pIC50 [1]: 7.77
pIC50 [2]: 8.05
Ratio IC50 [3]: 1.88
GI50 [4]: 36.1 nM
GI50 [5]: 22.3 nM
GI50 [6]: 32.1 nM
GI50 [7]: 38.1 nM
GI50 [8]: 41.3 nM
GI50 [9]: 37.3 nM
GI50 [10]: 36.8 nM
GI50 [11]: 77.6 nM
GI50 [12]: 37.9 nM
GI50 [13]: 2840 nM
GI50 [14]: 35 nM
GI50 [15]: 48.9 nM
GI50 [16]: 68.7 nM
GI50 [17]: 34.4 nM
GI50 [18]: 18.6 nM
GI50 [19]: 19.4 nM
GI50 [20]: 39.4 nM
GI50 [21]: 32.4 nM
GI50 [22]: 33.6 nM
GI50 [23]: 26 nM
GI50 [24]: 33.1 nM
GI50 [25]: 41.9 nM
GI50 [26]: 44.3 nM
GI50 [27]: 29 nM
GI50 [28]: 23.4 nM
GI50 [29]: 49.9 nM
GI50 [30]: 31.4 nM
GI50 [31]: 35.9 nM
GI50 [32]: 40.3 nM
GI50 [33]: 35.4 nM
GI50 [34]: 29.6 nM
GI50 [35]: > 100000 nM
GI50 [36]: 22.6 nM
GI50 [37]: 18.7 nM
GI50 [38]: 35.4 nM
GI50 [39]: 1370 nM
GI50 [40]: 27.1 nM
GI50 [41]: 54.3 nM
GI50 [42]: 42.8 nM
GI50 [43]: 28 nM
GI50 [44]: 87.1 nM
GI50 [45]: 51.7 nM
GI50 [46]: 34.4 nM
GI50 [47]: 39.4 nM
GI50 [48]: 34.8 nM
GI50 [49]: 31.4 nM
GI50 [50]: 27 nM
GI50 [51]: 44 nM
GI50 [52]: 33.2 nM
GI50 [53]: 56.1 nM
GI50 [54]: 1680 nM
GI50 [55]: 77.1 nM
GI50 [56]: 29.6 nM
GI50 [57]: 45.2 nM
GI50 [58]: 43.4 nM
GI50 [59]: 26.6 nM
GI50 [60]: > 100000 nM
GI50 [61]: 28.7 nM
t1/2 [62]: 23.5 h
CLH [63]: 0.98 µL/min/mg
